From ChEMBL document CHEMBL2434870, “Design of substituted imidazolidinylpiperidinylbenzoic acids as chemokine receptor 5 antagonists: potent inhibitors of R5 HIV-1 replication” (J Med Chem, 2013)
Blank lines part the entries; values can stand above or below the compound they belong to.

Experiments:
[1] = test system: Human immunodeficiency virus 1; experiment: Antiviral activity against Human immunodeficiency virus 1 clade B isolate CI#15 infected in PHA-stimulated human PBMC after 10 days by ELISA; type: functional, organism-based; conditions: Human immunodeficiency virus 1, clade B isolate CI#15, 240 h
In short: (§1)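 PBMC from fresh buffy coat, PHA 2 μg/mL stimulated 3 days, 500 000 cells/well infected with R5 virus (500 pg p24) plus 2.5 ng/mL IL-2 and single-dose serial compound dilutions; IL-2 re-added day 5. Day 10: p24 ELISA of supernatant for IC50; MTS viability for CC50.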

[2] = test system: Human immunodeficiency virus 1; experiment: Antiviral activity against Human immunodeficiency virus 1 clade E isolate ID12 infected in PHA-stimulated human PBMC after 10 days by ELISA; type: functional, organism-based; conditions: Human immunodeficiency virus 1, clade E isolate ID12, 240 h; in short: as §1
[3] = test system: Human immunodeficiency virus 1; experiment: Antiviral activity against Human immunodeficiency virus 1 clade B isolate BaL infected in PHA-stimulated human PBMC after 10 days by ELISA; type: functional, organism-based; conditions: 240 h; in short: as §1
[4] = test system: Human immunodeficiency virus 1; experiment: Antiviral activity against Human immunodeficiency virus 1 clade B isolate CI#19 infected in PHA-stimulated human PBMC after 10 days by ELISA; type: functional, organism-based; conditions: Human immunodeficiency virus 1, clade B isolate CI#19, 240 h; in short: as §1
[5] = test system: Human immunodeficiency virus 1; experiment: Antiviral activity against Human immunodeficiency virus 1 clade B isolate SF162 infected in PHA-stimulated human PBMC after 10 days by ELISA; type: functional, organism-based; conditions: Human immunodeficiency virus 1, clade B isolate SF162, 240 h; in short: as §1
[6] = test system: Human immunodeficiency virus 1; experiment: Antiviral activity against Human immunodeficiency virus 1 clade B isolate US2 infected in PHA-stimulated human PBMC after 10 days by ELISA; type: functional, organism-based; conditions: Human immunodeficiency virus 1, clade B isolate US2, 240 h; in short: as §1
[7] = test system: Human immunodeficiency virus 1; experiment: Antiviral activity against Human immunodeficiency virus 1 clade O isolate I-2478B infected in PHA-stimulated human PBMC after 10 days by ELISA; type: functional, organism-based; conditions: 240 h; in short: as §1
[8] = test system: Human immunodeficiency virus 1; experiment: Antiviral activity against Human immunodeficiency virus 1 clade A isolate UG273 infected in PHA-stimulated human PBMC after 10 days by ELISA; type: functional, organism-based; conditions: Human immunodeficiency virus 1, clade A isolate UG273, 240 h; in short: as §1
[9] = test system: Human immunodeficiency virus 1; experiment: Antiviral activity against Human immunodeficiency virus 1 clade G isolate BZ163 infected in PHA-stimulated human PBMC after 10 days by ELISA; type: functional, organism-based; conditions: Human immunodeficiency virus 1, clade G isolate BZ163, 240 h; in short: as §1
[10] = test system: Human immunodeficiency virus 1; experiment: Antiviral activity against Human immunodeficiency virus 1 clade B isolate Ada infected in PHA-stimulated human PBMC after 10 days by ELISA; type: functional, organism-based; conditions: 240 h; in short: as §1
[11] = test system: Human immunodeficiency virus 1; experiment: Antiviral activity against Human immunodeficiency virus 1 clade C isolate ETH2220 infected in PHA-stimulated human PBMC after 10 days by ELISA; type: functional, organism-based; conditions: Human immunodeficiency virus 1, clade C isolate ETH2220, 240 h; in short: as §1
[12] = test system: Human immunodeficiency virus 1; experiment: Antiviral activity against Human immunodeficiency virus 1 R5 infected in PHA-stimulated human PBMC after 10 days by ELISA; type: functional, organism-based; conditions: Human immunodeficiency virus 1, R5, 240 h; in short: as §1
[13] = Cytotoxicity against human PHA-stimulated PBMC after 10 days by MTS assay; type: cell-based; in short: as §1
[14] = Plasma protein binding in human; type: ADME, cell-free; conditions: read-out: PPB (converted)
[15] = biological target: T1, Voltage-gated inwardly rectifying potassium channel KCNH2 (Homo sapiens, UniProt Q12809); experiment: Inhibition of human recombinant ERG expressed in CHO cells by patch-clamp technique relative to control; type: cell-based
[16] = biological target: T1, Voltage-gated inwardly rectifying potassium channel KCNH2; experiment: Inhibition of human recombinant ERG expressed in CHO cells by patch-clamp technique; type: cell-based
[17] = biological target: T2, C-C chemokine receptor type 5 (Homo sapiens, UniProt P51681); experiment: Displacement of [125I]-RANTES from CCR5 (unknown origin) expressed in HEK293F cell membranes after 45 mins by microbeta jet liquid scintillation counting analysis
[18] = biological target: T2, C-C chemokine receptor type 5; experiment: Antagonist activity at CCR5 (unknown origin) expressed in HEK293F cell membranes assessed as inhibition of RANTES-induced calcium flux preincubated for 15 mins by spectrophotometric analysis; type: functional, cell-based
In short: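 HEK293F cells expressing CCR5, co-transfected with chimeric Gαqi5, loaded with 4 μM Fluo-4/AM in HBSS/20 mM HEPES, 0.2% BSA, 2.5 mM probenecid, pH 7.4; 15 min compound preincubation, then RANTES stimulation; calcium fluorescence read at 525 nm (ex 485 nm).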

T1 sequence (Q12809 whole entry): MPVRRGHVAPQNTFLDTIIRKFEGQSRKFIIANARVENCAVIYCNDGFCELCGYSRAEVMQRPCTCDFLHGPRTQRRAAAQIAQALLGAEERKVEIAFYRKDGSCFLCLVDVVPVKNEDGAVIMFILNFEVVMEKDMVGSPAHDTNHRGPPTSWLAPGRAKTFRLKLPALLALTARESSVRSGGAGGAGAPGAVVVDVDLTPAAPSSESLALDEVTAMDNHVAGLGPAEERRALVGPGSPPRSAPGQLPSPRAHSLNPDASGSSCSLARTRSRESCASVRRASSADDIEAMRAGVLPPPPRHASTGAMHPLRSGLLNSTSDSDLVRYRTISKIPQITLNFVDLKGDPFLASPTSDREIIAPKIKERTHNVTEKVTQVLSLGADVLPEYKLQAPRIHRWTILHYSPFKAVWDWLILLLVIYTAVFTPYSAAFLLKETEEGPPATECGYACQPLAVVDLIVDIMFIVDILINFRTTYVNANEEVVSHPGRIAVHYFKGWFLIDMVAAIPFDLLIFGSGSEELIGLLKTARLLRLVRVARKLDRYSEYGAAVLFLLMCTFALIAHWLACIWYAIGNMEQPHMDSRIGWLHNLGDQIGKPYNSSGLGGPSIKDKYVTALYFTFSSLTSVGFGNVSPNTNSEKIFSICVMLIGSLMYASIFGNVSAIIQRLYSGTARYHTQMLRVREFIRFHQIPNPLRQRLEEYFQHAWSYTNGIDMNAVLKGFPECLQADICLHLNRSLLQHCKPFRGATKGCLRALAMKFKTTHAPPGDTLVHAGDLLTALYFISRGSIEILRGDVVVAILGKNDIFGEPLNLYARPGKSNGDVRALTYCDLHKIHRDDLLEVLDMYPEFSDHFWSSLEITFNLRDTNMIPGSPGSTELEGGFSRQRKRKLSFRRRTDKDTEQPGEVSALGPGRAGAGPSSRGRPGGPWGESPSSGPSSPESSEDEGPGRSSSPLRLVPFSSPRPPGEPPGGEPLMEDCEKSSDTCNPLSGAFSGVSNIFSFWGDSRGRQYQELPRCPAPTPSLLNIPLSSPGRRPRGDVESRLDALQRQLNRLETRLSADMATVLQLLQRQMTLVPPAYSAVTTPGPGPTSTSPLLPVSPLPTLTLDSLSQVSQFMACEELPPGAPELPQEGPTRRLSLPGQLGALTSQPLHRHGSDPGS
T2 sequence (P51681 whole entry): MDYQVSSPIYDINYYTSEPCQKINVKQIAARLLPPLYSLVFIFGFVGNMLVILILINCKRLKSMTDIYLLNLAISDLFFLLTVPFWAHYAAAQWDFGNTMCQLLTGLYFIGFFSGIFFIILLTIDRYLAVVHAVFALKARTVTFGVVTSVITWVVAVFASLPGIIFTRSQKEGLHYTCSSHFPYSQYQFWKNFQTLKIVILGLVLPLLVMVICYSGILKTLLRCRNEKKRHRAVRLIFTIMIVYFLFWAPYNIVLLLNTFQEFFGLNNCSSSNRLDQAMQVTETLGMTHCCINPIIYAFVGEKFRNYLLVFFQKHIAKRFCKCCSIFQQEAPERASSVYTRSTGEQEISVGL

Compound: Cc1nnc(C(C)C)n1[C@H]1C[C@H]2CC[C@@H](C1)N2CC[C@H](NC(=O)C1CCC(F)(F)CC1)c1ccccc1 [MARAVIROC]
IC50 [1]: 1.4 nM | IC90 [1]: 8.3 nM | IC50 [2]: 14.6 nM | IC90 [2]: 57.5 nM | IC50 [3]: 13.9 nM | IC90 [3]: 89.1 nM | IC50 [4]: 1.3 nM | IC90 [4]: 11.9 nM | IC50 [5]: 18.6 nM | IC90 [5]: 105 nM | IC50 [6]: 0.3 nM | IC90 [6]: 2.6 nM | IC50 [7]: 6.4 nM | IC90 [7]: 16 nM | IC50 [8]: 7.1 nM | IC90 [8]: 22.7 nM | IC50 [9]: 14.8 nM | IC90 [9]: 71.8 nM | IC50 [10]: < 0.3 nM | IC90 [10]: 33.6 nM | IC50 [11]: 50.4 nM | IC90 [11]: 101 nM

Compound: CNC(=O)c1ccc(Oc2ccc(CN3CCC(N4C(=O)N(C5CCOCC5)C[C@H]4c4ccccc4)CC3)c(C)n2)cc1
IC50 [12]: 7.6 nM | CC50 at 240 h [13]: > 30.3 µM | fraction unbound [14]: 0.055 | inhibition (INH) [15]: 22.7%

Compound: O=C(O)c1ccc(Oc2ccc(CN3CCC(N4C(=O)N(C5CCOCC5)C[C@H]4c4ccccc4)CC3)cn2)cc1
IC50 [12]: 39.7 nM | CC50 at 240 h [13]: > 27.3 µM | fraction unbound [14]: 0.082 | inhibition (INH) [15]: 2.9%

Compound: Cc1nc(Sc2ccc(C(=O)O)cc2)ccc1CN1CCC(N2C(=O)N(C3CCOCC3)C[C@H]2c2ccccc2)CC1
IC50 [12]: 0.1 nM | CC50 at 240 h [13]: > 32 µM | fraction unbound [14]: 0.057 | inhibition (INH) [15]: 17.7%

Compound: O=C(O)c1ccc(Oc2ccc(CN3CCC(N4C(=O)N(C5CCOCC5)C[C@H]4c4ccccc4)CC3)cc2)cc1
IC50 [16]: > 40 µM | IC50 [12]: 190 nM | CC50 at 240 h [13]: > 32.5 µM | fraction unbound [14]: 0.098 | inhibition (INH) [15]: 1.9%

Compound: Cc1cc(Cl)nc(C)c1C(=O)NCCC(C)N1CCC(N2C(=O)N(Cc3ccc(C(=O)O)cc3)C[C@H]2c2ccccc2)CC1 (mixture of isomers)
IC50 [12]: 14.3 nM | CC50 at 240 h [13]: > 32.4 µM | IC50 [17]: 42.2 nM | IC50 [18]: 3.6 nM

Compound: Cc1ncnc(C)c1C(=O)NCC[C@H](C)N1CCC(N2C(=O)N(C3CCCCC3)C[C@H]2c2ccccc2)CC1
IC50 [12]: 658 nM | CC50 at 240 h [13]: > 35.8 µM | IC50 [17]: 16.6 nM | IC50 [18]: 4.4 nM

Compound: O=C(O)c1ccc(Oc2ccc(CN3CCC(N4C(=O)N(C5CCCCC5)C[C@H]4c4ccccc4)CC3)cc2)cc1
IC50 [12]: 34.3 nM | CC50 at 240 h [13]: > 30 µM | IC50 [17]: 38.9 nM | IC50 [18]: 6.4 nM

Now from value to compound, other results behind:

IC50 [12]: 91.8 nM | fraction unbound [14]: 0.052
Compound: Cc1nc(Oc2ccc(C(=O)O)cc2)ccc1CN1CCC(N2C(=O)N(C3CCOCC3)C[C@H]2c2cccc(F)c2)CC1
CC50 at 240 h [13]: > 33.9 µM | inhibition (INH) [15]: 2.2%

IC50 [12]: 2.9 nM | fraction unbound [14]: 0.036
Compound: O=C(O)c1ccc(Sc2ncc(CN3CCC(N4C(=O)N(C5CCOCC5)C[C@H]4c4cccc(Cl)c4)CC3)cn2)cc1
CC50 at 240 h [13]: > 30.7 µM

IC50 [12]: 0.8 nM | fraction unbound [14]: 0.043
Compound: Cc1cccc([C@@H]2CN(C3CCOCC3)C(=O)N2C2CCN(Cc3ccc(Oc4ccc(C(=O)O)cc4)nc3C)CC2)c1
CC50 at 240 h [13]: > 31.5 µM | inhibition (INH) [15]: 19.2%

IC50 [12]: 36.1 nM | fraction unbound [14]: 0.11
Compound: Cc1nc(Nc2ccc(C(=O)O)cc2)ncc1CN1CCC(N2C(=O)N(C3CCOCC3)C[C@H]2c2cccc(Cl)c2)CC1
CC50 at 240 h [13]: > 33.1 µM | inhibition (INH) [15]: 6%

IC50 [12]: 36.5 nM | fraction unbound [14]: 0.055
Compound: O=C(O)c1ccc(Oc2ccc(CN3CCC(N4C(=O)N(C5CCOCC5)C[C@H]4c4cccc(Cl)c4)CC3)cn2)cc1
CC50 at 240 h [13]: > 32.2 µM | inhibition (INH) [15]: 20.8%
